Measurements taken from publication PMC3174055 (Biochemical Journal, 2011).
pIC50: −log10 of the molar value. Several values for one entry are separate records, joined by “and”; a condition that tells them apart may be missing. Equal entries are not always repeated. Values belong to the molecule of their own block, whether it stands above or below them.

Experiments:
[1] = Plasma pharmacokinetics in mice; type: in vivo, CD-1 mice; settings: male, CD-1, mouse, ip, 10 mg/kg
SK-OV-3 xenograft = experiment: SK-OV-3 tumour xenograft efficacy and toxicity; type: in vivo, Rag1−/− or NIH-III mice; settings: QD×21, BEZ-235 15 mg/kg, A66 100 mg/kg
Outline: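 SPF Rag1−/− or NIH-III mice, 5×10^6 SK-OV-3 cells s.c. in PBS; dosing began at about 7 mm tumours. I.p., 10 ml/kg. Test compound (20% hydroxypropyl-β-cyclodextrin): 100 mg/kg QD×21 or 75 mg/kg BID×16, injections ≥~8 h apart. Reference inhibitor (10% ethanol): 15 mg/kg QD×21. Vehicle controls; 7–8 mice/group. Caliper volume (L×w²)×π/6; daily body weight; final-day TGI; ANOVA-Bonferroni.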

U87MG xenograft = experiment: U87MG tumour xenograft efficacy and toxicity; type: in vivo, Rag1−/− or NIH-III mice; settings: QD×14, BEZ-235 15 mg/kg, A66 100 mg/kg
Outline: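 U87MG cells (5×10^6, s.c. in PBS) in SPF Rag1−/− or NIH-III mice; treatment started at tumours of about 7 mm. Daily i.p. dosing for 14 days (10 ml/kg, free base). Test compound in 20% hydroxypropyl-β-cyclodextrin; reference inhibitor in 10% ethanol; controls given vehicle. Caliper volume (L×w²)×π/6; daily body weight and toxicity checks; mice killed at >20% weight loss.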

HCT-116 xenograft = experiment: HCT-116 tumour xenograft efficacy and toxicity; type: in vivo, Rag1−/− or NIH-III mice; settings: QD×7, BEZ-235 10 mg/kg, A66 100 mg/kg
Outline: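 HCT-116 xenografts from 5×10^6 cells s.c. in PBS, in SPF Rag1−/− or NIH-III mice. Once-daily i.p. dosing for 7 days from tumours of about 7 mm. Test compound in 20% hydroxypropyl-β-cyclodextrin; reference inhibitor at 10 mg/kg in 10% ethanol; vehicle controls. Caliper volumes by (L×w²)×π/6; daily weights; euthanasia if weight loss exceeded 20%.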

[2] = system: phosphorylation of Akt/PKB (Ser473, Thr308); experiment: Insulin-stimulated activation of Akt/PKB in cell lines, Western blotting; type: cell-based; settings: for inhibition of insulin-stimulated phosphorylation of Akt/PKB Ser473 and Thr308: cell lines that lack the H1047R mutation, drug 15 min, then 500 nM insulin 5 min; for inhibition of insulin-stimulated activation of Akt/PKB: MCF7 cells
Outline: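 Cells serum-starved overnight, then exposed to test compound or DMSO vehicle for 15 min and stimulated with 500 nM insulin for 5 min. Lysates separated by SDS/PAGE, 20 μg protein per lane except T47D, SK-OV-3 and MCF7, and Western blotted for Akt/PKB phosphorylation.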

[3] = system: panel of 110 protein kinases; experiment: Protein kinase profiling, panel of 110 protein kinases; type: biochemical; settings: 10 μM, Supplementary Figure S1
p110γ = p110γ (Homo sapiens, UniProt P48736); experiment: PI3K; type: biochemical; settings: read-out: IC50 against p110γ; HTRF assay
p110γ, sequence (P48736 whole entry): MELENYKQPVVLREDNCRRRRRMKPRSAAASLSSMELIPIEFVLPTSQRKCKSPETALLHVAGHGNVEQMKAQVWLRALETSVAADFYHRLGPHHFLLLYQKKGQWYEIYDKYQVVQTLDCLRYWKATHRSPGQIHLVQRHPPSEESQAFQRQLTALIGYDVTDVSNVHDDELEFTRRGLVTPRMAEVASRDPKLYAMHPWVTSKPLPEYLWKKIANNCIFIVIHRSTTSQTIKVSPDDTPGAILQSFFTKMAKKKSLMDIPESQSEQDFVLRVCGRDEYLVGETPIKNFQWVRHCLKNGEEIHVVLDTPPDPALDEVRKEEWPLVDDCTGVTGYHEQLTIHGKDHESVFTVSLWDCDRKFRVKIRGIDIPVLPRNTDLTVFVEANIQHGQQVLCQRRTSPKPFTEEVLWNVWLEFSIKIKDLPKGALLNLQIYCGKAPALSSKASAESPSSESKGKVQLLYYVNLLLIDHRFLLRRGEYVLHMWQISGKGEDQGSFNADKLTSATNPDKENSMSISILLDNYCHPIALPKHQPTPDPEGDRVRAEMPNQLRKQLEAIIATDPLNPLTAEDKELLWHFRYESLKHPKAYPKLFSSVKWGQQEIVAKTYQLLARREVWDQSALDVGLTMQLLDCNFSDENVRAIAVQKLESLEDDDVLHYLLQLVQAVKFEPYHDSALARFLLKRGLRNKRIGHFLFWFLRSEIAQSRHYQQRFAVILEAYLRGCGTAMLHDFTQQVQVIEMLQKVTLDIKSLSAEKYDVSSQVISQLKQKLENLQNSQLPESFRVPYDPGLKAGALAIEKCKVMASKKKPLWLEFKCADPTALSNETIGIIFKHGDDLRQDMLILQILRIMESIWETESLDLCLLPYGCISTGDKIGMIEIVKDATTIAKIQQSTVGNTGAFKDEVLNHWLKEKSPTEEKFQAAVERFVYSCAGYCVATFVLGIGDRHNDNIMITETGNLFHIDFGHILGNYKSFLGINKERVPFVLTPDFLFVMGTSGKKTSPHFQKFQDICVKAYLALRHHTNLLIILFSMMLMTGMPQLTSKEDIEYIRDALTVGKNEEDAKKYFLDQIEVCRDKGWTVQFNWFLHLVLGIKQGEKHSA

p110α E545K = p110α E545K (Homo sapiens, UniProt P42336, E545K); experiment: PI3K; type: biochemical; settings: read-out: IC50 against p110α E545K; HTRF assay
p110α E545K, sequence (P42336 whole entry E545K): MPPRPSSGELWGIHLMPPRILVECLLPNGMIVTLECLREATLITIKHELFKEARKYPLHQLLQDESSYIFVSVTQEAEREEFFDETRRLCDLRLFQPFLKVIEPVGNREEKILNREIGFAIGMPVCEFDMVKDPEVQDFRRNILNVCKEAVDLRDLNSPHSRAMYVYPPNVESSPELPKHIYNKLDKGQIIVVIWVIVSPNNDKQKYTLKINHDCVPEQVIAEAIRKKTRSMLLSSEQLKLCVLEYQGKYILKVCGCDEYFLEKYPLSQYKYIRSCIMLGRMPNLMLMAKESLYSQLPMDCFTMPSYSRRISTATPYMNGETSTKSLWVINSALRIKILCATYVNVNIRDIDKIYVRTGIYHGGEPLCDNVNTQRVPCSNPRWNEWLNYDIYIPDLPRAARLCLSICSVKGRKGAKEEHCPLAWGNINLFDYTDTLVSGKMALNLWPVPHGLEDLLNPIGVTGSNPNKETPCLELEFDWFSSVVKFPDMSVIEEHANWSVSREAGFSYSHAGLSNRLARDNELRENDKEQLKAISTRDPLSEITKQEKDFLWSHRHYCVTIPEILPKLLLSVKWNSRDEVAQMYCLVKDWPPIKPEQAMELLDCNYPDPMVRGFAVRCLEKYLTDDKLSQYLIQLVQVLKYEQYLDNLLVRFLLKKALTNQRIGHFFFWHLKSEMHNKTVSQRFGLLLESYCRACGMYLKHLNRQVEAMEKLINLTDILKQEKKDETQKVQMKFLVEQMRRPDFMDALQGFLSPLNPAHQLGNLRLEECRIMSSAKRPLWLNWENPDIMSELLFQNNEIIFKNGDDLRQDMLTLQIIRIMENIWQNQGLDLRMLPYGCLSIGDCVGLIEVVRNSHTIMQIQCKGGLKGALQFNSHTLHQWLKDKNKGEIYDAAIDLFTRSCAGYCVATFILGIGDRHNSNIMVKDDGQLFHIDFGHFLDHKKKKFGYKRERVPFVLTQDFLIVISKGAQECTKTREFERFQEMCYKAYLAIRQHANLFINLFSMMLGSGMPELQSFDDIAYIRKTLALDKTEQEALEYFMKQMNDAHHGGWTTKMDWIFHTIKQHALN
p110α E545K, sequence (P27986 whole entry partner): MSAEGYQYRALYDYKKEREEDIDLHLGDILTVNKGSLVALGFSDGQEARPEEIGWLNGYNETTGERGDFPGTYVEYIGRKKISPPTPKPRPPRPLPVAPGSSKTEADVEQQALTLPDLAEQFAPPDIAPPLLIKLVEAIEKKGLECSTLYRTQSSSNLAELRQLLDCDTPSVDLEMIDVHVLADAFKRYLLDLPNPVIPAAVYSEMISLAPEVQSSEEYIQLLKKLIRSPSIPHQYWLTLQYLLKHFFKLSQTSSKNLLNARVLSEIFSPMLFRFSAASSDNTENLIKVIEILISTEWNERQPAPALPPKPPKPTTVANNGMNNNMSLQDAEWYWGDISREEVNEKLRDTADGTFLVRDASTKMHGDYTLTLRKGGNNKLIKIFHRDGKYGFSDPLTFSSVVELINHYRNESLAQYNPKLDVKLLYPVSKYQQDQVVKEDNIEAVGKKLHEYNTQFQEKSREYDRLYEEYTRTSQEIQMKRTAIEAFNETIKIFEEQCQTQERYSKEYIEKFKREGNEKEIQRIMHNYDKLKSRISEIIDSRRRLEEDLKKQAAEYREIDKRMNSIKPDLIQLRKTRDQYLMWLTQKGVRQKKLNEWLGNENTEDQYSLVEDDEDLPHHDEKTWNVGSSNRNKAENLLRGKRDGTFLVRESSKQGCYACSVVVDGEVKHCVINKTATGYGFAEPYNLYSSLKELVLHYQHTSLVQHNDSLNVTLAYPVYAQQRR

p110δ = p110δ (Homo sapiens, UniProt O00329); experiment: PI3K; type: biochemical; settings: read-out: IC50 against p110δ; HTRF assay
p110δ, sequence (O00329 whole entry): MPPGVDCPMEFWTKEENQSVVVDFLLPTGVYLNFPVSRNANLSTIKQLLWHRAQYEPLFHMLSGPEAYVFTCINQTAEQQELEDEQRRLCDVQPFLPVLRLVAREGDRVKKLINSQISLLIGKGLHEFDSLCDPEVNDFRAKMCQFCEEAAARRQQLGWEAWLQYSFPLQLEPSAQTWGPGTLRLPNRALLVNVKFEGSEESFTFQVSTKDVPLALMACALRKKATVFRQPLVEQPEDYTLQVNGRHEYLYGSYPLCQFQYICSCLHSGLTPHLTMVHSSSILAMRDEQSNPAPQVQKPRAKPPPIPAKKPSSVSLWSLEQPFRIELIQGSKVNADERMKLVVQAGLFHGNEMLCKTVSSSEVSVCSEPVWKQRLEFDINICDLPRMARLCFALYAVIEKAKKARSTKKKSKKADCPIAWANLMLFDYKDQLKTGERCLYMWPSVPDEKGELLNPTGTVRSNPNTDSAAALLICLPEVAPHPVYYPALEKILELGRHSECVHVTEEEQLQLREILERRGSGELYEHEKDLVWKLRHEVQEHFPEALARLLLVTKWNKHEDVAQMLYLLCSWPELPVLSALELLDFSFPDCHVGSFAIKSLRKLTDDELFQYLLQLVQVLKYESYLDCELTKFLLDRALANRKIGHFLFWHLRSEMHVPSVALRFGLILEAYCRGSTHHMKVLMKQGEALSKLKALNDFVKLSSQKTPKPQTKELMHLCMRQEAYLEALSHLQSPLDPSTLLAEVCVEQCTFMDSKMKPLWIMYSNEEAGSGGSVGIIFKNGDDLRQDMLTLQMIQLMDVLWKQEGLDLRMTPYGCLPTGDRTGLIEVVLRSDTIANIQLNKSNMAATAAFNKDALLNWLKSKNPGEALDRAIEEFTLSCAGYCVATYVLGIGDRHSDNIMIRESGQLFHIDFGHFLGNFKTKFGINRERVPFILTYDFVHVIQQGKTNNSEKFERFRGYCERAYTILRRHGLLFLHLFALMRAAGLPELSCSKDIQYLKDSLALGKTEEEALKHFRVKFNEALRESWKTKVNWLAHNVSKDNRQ
p110δ, sequence (P27986 whole entry partner): as the sequence (P27986 whole entry partner) above

p110α = p110α (Homo sapiens, UniProt P42336); experiment: PI3K; type: biochemical; settings: read-out: IC50 against p110α; HTRF assay
p110α, sequence (P42336 whole entry): as the sequence (P42336 whole entry E545K) above, with K545E counted along it
p110α, sequence (P27986 whole entry partner): as the sequence (P27986 whole entry partner) above

p110α H1047R = p110α H1047R (Homo sapiens, UniProt P42336, H1047R); experiment: PI3K; type: biochemical; settings: read-out: IC50 against p110α H1047R; HTRF assay
p110α H1047R, sequence (P42336 whole entry H1047R): as the sequence (P42336 whole entry E545K) above, with K545E, H1047R counted along it
p110α H1047R, sequence (P27986 whole entry partner): as the sequence (P27986 whole entry partner) above

[4] = system: Akt/PKB activation in PTEN-deficient cell lines; settings: cited from earlier work

Compound: Cn1c(=O)n(-c2ccc(C(C)(C)C#N)cc2)c2c3cc(-c4cnc5ccccc5c4)ccc3ncc21 [BEZ-235]
AUC [1]: 7.33 µM·h
Cmax [1]: 1860 nM
Tmax [1]: 0.25 h
half-life [1]: 2.73 h
body weight loss / tolerability (SK-OV-3 xenograft): moderate body weight loss
BWL nadir (%) (SK-OV-3 xenograft; intraperitoneal): −9.5±6.6%
Number of deaths/n (SK-OV-3 xenograft; intraperitoneal): four and 4/7
effect on tumour volume / growth (U87MG xenograft; U87MG xenograft): significantly reduced
BWL nadir (%) (U87MG xenograft; U87MG, intraperitoneal): −8.4±5.4%
Number of deaths/n (U87MG xenograft; U87MG, intraperitoneal): 0/5
BWL nadir (%) (HCT-116 xenograft; HCT-116, intraperitoneal): −5.9±1.8%
Number of deaths/n (HCT-116 xenograft; HCT-116, intraperitoneal): 0/7
effect on tumour volume (HCT-116 xenograft; HCT-116 xenograft): had no effect

Compound: Cc1ccccc1-n1c(Cn2cnc3c(N)ncnc32)nc2cccc(C)c2c1=O [IC87114]
inhibition of insulin-stimulated phosphorylation of Akt/PKB Ser473 and Thr308 [2]: not inhibited
inhibitory effects on panel of 110 protein kinases [3]: do not have any major effects

Compound: O=c1cc(N2CCOCC2)oc2c(-c3ccccc3)cccc12 [LY294002]
inhibition of phosphorylation of Akt/PKB Ser473 and Thr308 ([2]; all cell lines tested): sensitive
inhibition of insulin-stimulated phosphorylation of Akt/PKB Ser473 and Thr308 [2]: effective

pIC50 (p110γ): 7.48
Compound: Cc1ccc([N+](=O)[O-])cc1S(=O)(=O)N(C)/N=C/c1cnc2ccc(Br)cn12 [PIK-75]
inhibition of insulin-stimulated activation of Akt/PKB [2]: partial inhibitory effect
inhibition of insulin-stimulated phosphorylation of Akt/PKB Ser473 and Thr308 [2]: less effective
inhibitory effects on panel of 110 protein kinases [3]: inhibited a large number of protein kinases

pIC50 (p110α E545K): < 6.00
pIC50 (p110δ): 6.89
pIC50 (p110α): < 6.00
inhibitory effects on panel of 110 protein kinases [3]: do not have any major effects
pIC50 (p110α H1047R): < 6.00
pIC50 (p110γ): < 5.90
Compound: Cc1cc(C(C)Nc2ccccc2)c2nc(N3CCOCC3)cc(=O)n2c1 (stereo not shown) [TGX-221]
inhibition of insulin-stimulated activation of Akt/PKB [2]: partial inhibitory effect
inhibition of insulin-stimulated phosphorylation of Akt/PKB Ser473 and Thr308 [2]: not inhibited
concentration required to induce reduction in Akt/PKB activation [4]: 2 µM

Compound: COC[C@H]1OC(=O)c2coc3c2[C@@]1(C)C1=C(C3=O)[C@@H]2CCC(=O)[C@@]2(C)C[C@H]1OC(C)=O [wortmannin]
inhibition of insulin-stimulated phosphorylation of Akt/PKB Ser473 and Thr308 [2]: effective
